Sampled rows, rich in hits. Any-hit rate of the full collection: about 4%.
rRNA inh HTS – inhibits bacterial ribosomal RNA function over humanized ribosomes; E. coli WT GFP vs humanized-ribosome RFP mutants, fluorescence, 24 h; stronger effect = lower value; DMSO median 0, no signal -100; GFP signal change (wild-type ribosome), % (concentration not given with the values); 350,000 tested, 1.6% active;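 active = significant combined selectivity score with lowered wild-type GFP, culture density cut under 30%, mutant RFP and density less affected; inactive = any of these conditions unmet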
C2C12 statin – suppression of simvastatin myotoxicity. C2C12 myotubes + simvastatin, ATP luminescence, 48 h; scaled: DMSO 0, geranylgeraniol control 100. rescue of ATP level, % at 7.49 µM. 330,000 tested, 0.78% active. AID 602340;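 active = mean ATP rescue above about 67%, or every replicate alone reaching that limit, limit read from the data, passing the limit was not always enough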;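 also: myotubes were challenged with 10 µM simvastatin during compound exposure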
FN deposition inh – fibronectin deposition inhibition; AH1F fibroblasts, Alexa488-fibronectin deposition fluorescence, overnight; inhibition, % at 12.6 µM; 350,000 tested, 0.086% active;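 active = mean inhibition across replicates of 30% or more, regardless of how many single replicates reach that level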;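 also: positive control wells lacked labelled fibronectin entirely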
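material = AH1F fibroblast monolayer depositing Alexa488-labelled fibronectin into matrix | amount = 10000 AH1F cells/well | buffer or medium = DMEM plus 2% serum, read in PBS | incubation = 1 h cell adhesion before compound, then overnight fibronectin incubation | detection = fluorescence at 485 nm excitation, 525 nm emission | evaluation = percent inhibition as loss of matrix-bound fibronectin fluorescence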
E-sel inducer – E-selectin induction on HUVECs. P16581. 260,000 tested, 0.37% active. HUVEC E-selectin immunofluorescence imaging; normalized: neutral wells 0, TNF-alpha wells 100. activation, % at 7.58 µM. AID 686992;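 active = mean E-selectin-positive cell signal at least 10% of the positive control, reached in at least 60% of replicates, without over 20% cell loss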
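System: HUVEC / Compound: single concentration / Signal: immunofluorescence imaging / Read-out: percent E-selectin-positive cells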
FGF22 binding – shifts melting point of recombinant human FGF22; recombinant FGF22 thermal shift, SYPRO orange fluorescence; percent of sucrose octasulfate shift, DMSO zero; AID 651658; activity (Tm shift, normalised), % at 9.99 µM; 340,000 tested, 1.5% active; Q9HCT0;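 active = mean Tm shift, scaled 0 neutral to 100 positive control, at about 1.3% or above, every replicate too, limit read from the data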
Target sequence (Q9HCT0 whole entry, looked up): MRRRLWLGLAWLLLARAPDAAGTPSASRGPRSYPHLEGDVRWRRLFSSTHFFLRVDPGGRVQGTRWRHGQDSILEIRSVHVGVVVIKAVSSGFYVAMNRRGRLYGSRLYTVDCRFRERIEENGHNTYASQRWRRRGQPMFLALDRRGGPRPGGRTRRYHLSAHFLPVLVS
SIRT5 block – sirtuin-5 (human) deacylase inhibition | Q9NXA8 | Purified SirT5, succinyl-peptide AMC, trypsin-coupled fluorescence | inhibition, % at 15 µM | 330,000 tested, 1.1% active | AID 652115; in the data active = inhibition above about 15%
Target sequence (Q9NXA8 whole entry, looked up): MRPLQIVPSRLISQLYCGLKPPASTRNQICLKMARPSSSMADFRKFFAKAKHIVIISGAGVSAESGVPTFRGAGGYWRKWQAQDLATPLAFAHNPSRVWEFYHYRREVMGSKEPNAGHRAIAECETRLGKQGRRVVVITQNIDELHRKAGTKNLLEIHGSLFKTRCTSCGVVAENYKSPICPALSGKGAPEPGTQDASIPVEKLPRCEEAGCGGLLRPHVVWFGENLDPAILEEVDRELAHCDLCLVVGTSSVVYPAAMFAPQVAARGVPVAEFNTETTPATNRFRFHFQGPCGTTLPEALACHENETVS
The depositor's hits bear a star; · = no result given.

SMILES	rRNA inh HTS	C2C12 statin	FN deposition inh	E-sel inducer	FGF22 binding	SIRT5 block
Cc1ccc(S(=O)(=O)Nc2ccc3c(c2)CC(=O)N([C@@H](C)CO)C[C@@H](C)[C@H](CN(C)S(=O)(=O)c2c(C)noc2C)O3)cc1	0	-4	·	0	0	3
CN(C)CCCNC(=O)C[C@@H]1C=C[C@H](NS(=O)(=O)c2ccccc2)[C@@H](CO)O1	-2	2	·	-2	0	15*
COc1ccc(C(=O)Nc2ccc(NC(=O)c3cccs3)cc2)cc1Cl	10	-33	-5	0	43*	-6
O=C(NC1CCCCC1NC(=O)c1ccco1)c1ccco1 (configuration not stated)	17	7	·	·	·	2
C[C@H]1CN([C@@H](C)CO)S(=O)(=O)c2ccc(/C=C/c3ccccc3)cc2O[C@H]1CN(C)Cc1ccc(C(=O)O)cc1	-8	8	·	0	0	19*
CN1C(=O)[C@@](O)(c2cn(C)c3ccccc23)c2cc(Br)ccc21	-23*	·	4	14	0	-5
CC(=O)N(C)C[C@H]1Oc2ncc(C3=CCCC3)cc2C(=O)N([C@@H](C)CO)C[C@@H]1C	1	1	-7	0	0	-5
Cc1cnc(NC(=O)c2cc3ccccc3o2)s1	5	·	·	·	0	112*
CCOC(=O)c1cc(-c2cccnc2)nn1-c1ccccc1C	-5	-4	7	0	44*	-2
O=C(CCl)N(CCCNC(=O)C(F)(F)F)c1ccc([N+](=O)[O-])cc1	8	·	1	·	0	-5
O=C(CNC(=O)C1COc2ccccc2O1)N/N=C\c1ccc(Br)cc1 (configuration not stated)	-2	0	10	0	0	23*
O=C(CCCn1c(SCc2cc(=O)n3cc(Cl)ccc3n2)nc2ccccc2c1=O)NCC1CCCO1 (configuration not stated)	3	·	0	2	0	4
COc1ccc2nc(NC(=O)CSc3nnnn3C3CCCCC3)sc2c1	-31	2	·	·	0	-1
COc1ccc(CN(C)C[C@H]2Oc3ccc(NS(=O)(=O)c4ccc(OC)cc4)cc3CC(=O)N([C@H](C)CO)C[C@H]2C)cc1	4	44	·	0	0	1
CCn1c(=O)c(C(=O)CN2CCN(S(=O)(=O)c3ccc(C)cc3C)CC2)c(N)n(Cc2ccccc2)c1=O	-13	·	-11	·	0	23*
COc1ccc(S(=O)(=O)Nc2ccc3c(c2)C(=O)N([C@H](C)CO)C[C@H](C)[C@H](CN(C)Cc2ccc(C(F)(F)F)cc2)OCCCC[C@H](C)O3)cc1	-3	·	-3	0	0	39*
C[C@H](C(=O)N(C)C[C@@H]1OCc2ccccc2-c2c(n(C)c3ccccc23)C(=O)N([C@H](C)CO)C[C@@H]1C)c1ccccc1	0	·	7	·	·	·
O=C(NCC[C@@H]1CC[C@H](NS(=O)(=O)Cc2ccccc2)[C@@H](CO)O1)C1CCC1	1	-9	·	0	·	·
Cc1cc(C)cc(NC(=O)c2cc(Cl)sc2Cl)c1	·	·	2	·	·	·
N#C[C@@H]1[C@@H](c2ccc(-c3cccc(F)c3)cc2)[C@H](CO)N1C(=O)NC1CCCC1	-24	108*	2	0	0	3
Cc1ccc(/C=C2\SC(=S)N(CCCC(=O)N3CCOCC3)C2=O)cc1	-26*	18	4	0	1	-2
CCCC#Cc1cnc2c(c1)C(=O)N([C@H](C)CO)C[C@H](C)[C@@H](CN(C)C(=O)C1CCOCC1)O2	0	-3	·	0	0	-5
NCC1C2CCC(O2)C1CO (configuration not stated)	11	·	10	0	45*	·
O=C(Nc1cccc(Cl)c1)Nc1nc(-c2ccccc2)cs1	-34	·	2	0	1	0
CC(C)[C@H](C)NC(=O)N(C)C[C@H]1OCc2ccccc2-c2ccccc2C(=O)N([C@H](C)CO)C[C@@H]1C	1	3	1	0	0	·
SMILES	rRNA inh HTS	C2C12 statin	FN deposition inh	E-sel inducer	FGF22 binding	SIRT5 block
O=C1NC(=S)SC1=Cc1ccc2c(c1)OCO2	-1	-6	13	2	0	-1
O=C(CC1C(=O)NCCN1Cc1ccc(-c2ccccc2)cc1)NCC1CC1 (configuration not stated)	-3	·	-3	·	44*	-1
CCC(=O)c1ccc(OCC(=O)N2CCCC2)c(OC)c1	12	·	7	·	44*	-2
Cc1cc(=O)[nH]c2c1c(C)nn2-c1ccccc1	·	2	2	0	·	·
C/C(=N\Nc1nc2ccccc2[nH]1)c1ccc2c(c1)OCCO2	-48*	·	·	·	0	3
O=C(CCSc1ccccc1)NCCSCc1ccccc1	·	·	0	0	0	-2
O=C(Nc1ccc2c(c1)OCO2)N[C@H]1CC[C@@H](CCNC(=O)C2CCC2)O[C@H]1CO	-1	1	·	-1	0	-3
CC(C)CC#Cc1ccc([C@@H]2[C@H](CO)N3CCCCN(C(=O)c4ccc5c(c4)OCO5)C[C@@H]23)cc1	-56	·	·	0	0	-3
Cc1noc(C)c1NC(=O)N(C)C[C@H]1Oc2c(NC(=O)CCCCCC(=O)Nc3ccccc3N)cccc2C(=O)N([C@@H](C)CO)C[C@@H]1C	4	·	3	0	0	-1
O=C(NC(=S)Nc1ccc(CN2CCCCC2)cc1)c1ccco1	10	·	-18	·	43*	1
N#C/C(=C\c1cccc(Oc2ccccc2)c1)C(=O)N1CCOCC1	-25*	0	-1	4	0	-2
CCOc1ccccc1OCC(=O)O	·	3	·	·	·	·
COc1ccc(S(=O)(=O)Nc2ccc3c(c2)[C@@H]2C[C@@H](CC(=O)O)O[C@H](CO)[C@@H]2O3)cc1	6	-2	5	0	0	-3
C[C@@H]1CN([C@H](C)CO)C(=O)c2cccc(NS(=O)(=O)c3cn(C)cn3)c2O[C@H]1CN(C)Cc1ccc2c(c1)OCO2	3	5	-5	·	0	3
Cc1nc([N+](=O)[O-])cn1CC(O)c1ccc(-c2ccccc2)cc1 (configuration not stated)	-45*	·	-16	0	0	-5
CCOC(=O)Nc1ccc2c(CN3CCC(C(=O)OC)CC3)cc(=O)oc2c1	3	6	-1	·	0	-2
O=C(O)COc1c(-c2ccccc2)oc2ccccc2c1=O	·	75*	-2	·	·	·
Cc1ncc(CSc2nnnn2-c2ccccc2)c(N)n1	-21*	2	·	·	0	-3
N#C[C@H]1[C@@H](c2ccccc2-c2ccccc2)[C@@H](CO)N1c1ncc(-c2ccccc2)s1	-2	·	-4	0	0	24*

Assay outcomes (PubChem)
